Measurements from ChEMBL document CHEMBL4689842, “EUbOPEN Chemogenomics Library wave 1” (2021).
Several values for one entry are separate records, joined by “and”; a condition that tells them apart may be missing. Equal values may be shown once.

System: U2OS
Assay: Multiplex assay against U2OS
Type: toxicity, cell-based
Conditions: human
In short: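 On a CQ1 microscope at 37°C and 5% CO2, live cells were imaged after compound addition. They had been stained at seeding with Hoechst33342, BioTracker Green Microtubule Cytoskeleton Dye, MitoTracker Red and Annexin V Alexa Fluor 680. CellPathfinder machine-learning gating assigned cells to Hoechst high-intensity objects or normal cells, normal cells to healthy, pyknosed or fragmented nuclei, and pyknosed cells to mitotic or apoptotic. Tubulin, mitochondrial-mass and membrane-permeability phenotypes are per cents of healthy-nucleus cells.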

[1] = 12 h, 1 µM, compound concentration 1 uM, replicate 1
[2] = 12 h, 1 µM, compound concentration 1 uM, replicate 2
[3] = 12 h, 10 µM, compound concentration 10 uM, replicate 1
[4] = 12 h, 10 µM, compound concentration 10 uM, replicate 2
[5] = 24 h, 1 µM, compound concentration 1 uM, replicate 1
[6] = 24 h, 1 µM, compound concentration 1 uM, replicate 2
[7] = 24 h, 10 µM, compound concentration 10 uM, replicate 1
[8] = 24 h, 10 µM, compound concentration 10 uM, replicate 2
[9] = 48 h, 10 µM, compound concentration 10 uM, replicate 1
[10] = 48 h, 10 µM, compound concentration 10 uM, replicate 2

`CNC(=O)c1nn(C)c2c1C(C)(C)Cc1cnc(Nc3ccc(N4CCN(C)CC4)cc3)nc1-2` [MILCICLIB] was tested. Which “Population Apoptotic (%)” value [1] did it give?
The value was 39%.

What about the “Population Fragmented Nuclei (%)” value [1] of the same molecule?
Its value is 17%.

What about the “Population Healthy Nuclei (%)” value [1] of the same molecule?
Its value is 66%.

And the “Population Hoechst High Intensity Objects (%)” value [1]?
Its value is 6%.

What about the “Population Membrane Permeable-Phenotype (%)” value [1] of the same molecule?
Its value is 25%.

And the “Population Mitochondria Different-Phenotype (%)” value [1]?
Its value is 64%.

And the “Population Mitotic Cells (%)” value [1]?
Its value is 60%.

And the “Population Normal (%)” value [1]?
Its value is 93%.

And the “Population Pyknosed Nuclei (%)” value [1]?
The value was 15%.

And the “Population Tubulin-Different-Phenotype (%)” value [1]?
Its value is 100%.

What about the “Total Cell Count” value [1] of the same molecule?
Its value is 194.

And the “Population Apoptotic (%)” value [2]?
The value was 58%.

What about the “Population Fragmented Nuclei (%)” value [2] of the same molecule?
Its value is 18%.

What about the “Population Healthy Nuclei (%)” value [2] of the same molecule?
Its value is 69%.

What about the “Population Hoechst High Intensity Objects (%)” value [2] of the same molecule?
Its value is 18%.

And the “Population Membrane Permeable-Phenotype (%)” value [2]?
Its value is 12%.

And the “Population Mitochondria Different-Phenotype (%)” value [2]?
Its value is 76%.

What about the “Population Mitotic Cells (%)” value [2] of the same molecule?
Its value is 41%.

What about the “Population Normal (%)” value [2] of the same molecule?
The value was 81%.

What about the “Population Pyknosed Nuclei (%)” value [2] of the same molecule?
The value was 12%.

And the “Population Tubulin-Different-Phenotype (%)” value [2]?
Its value is 90%.

What about the “Total Cell Count” value [2] of the same molecule?
The value was 163.

What about the “Population Apoptotic (%)” value [3] of the same molecule?
The value was 60% and 50% and 62%.

And the “Population Fragmented Nuclei (%)” value [3]?
Its value is 16% and 20% and 13%.

What about the “Population Healthy Nuclei (%)” value [3] of the same molecule?
The value was 49% and 42% and 64%.

What about the “Population Hoechst High Intensity Objects (%)” value [3] of the same molecule?
Its value is 7% and 10% and 5%.

What about the “Population Membrane Permeable-Phenotype (%)” value [3] of the same molecule?
Its value is 20% and 15% and 29%.

What about the “Population Mitochondria Different-Phenotype (%)” value [3] of the same molecule?
The value was 95% and 98% and 57%.

What about the “Population Mitotic Cells (%)” value [3] of the same molecule?
Its value is 40% and 50% and 37%.

What about the “Population Normal (%)” value [3] of the same molecule?
The value was 92% and 89% and 94%.

And the “Population Pyknosed Nuclei (%)” value [3]?
The value was 33% and 37% and 21%.

What about the “Population Tubulin-Different-Phenotype (%)” value [3] of the same molecule?
The value was 98% and 100% and 99%.

What about the “Total Cell Count” value [3] of the same molecule?
The value was 208 and 243 and 221.

And the “Population Apoptotic (%)” value [4]?
The value was 73% and 55%.

And the “Population Fragmented Nuclei (%)” value [4]?
Its value is 12% and 8%.

What about the “Population Healthy Nuclei (%)” value [4] of the same molecule?
Its value is 54% and 68% and 62%.

What about the “Population Membrane Permeable-Phenotype (%)” value [4] of the same molecule?
Its value is 28% and 25% and 24%.

And the “Population Mitochondria Different-Phenotype (%)” value [4]?
The value was 100% and 76%.

What about the “Population Mitotic Cells (%)” value [4] of the same molecule?
Its value is 26% and 44%.

And the “Population Normal (%)” value [4]?
The value was 90% and 85% and 97%.

And the “Population Pyknosed Nuclei (%)” value [4]?
The value was 25% and 19% and 29%.

What about the “Population Tubulin-Different-Phenotype (%)” value [4] of the same molecule?
Its value is 91%.

And the “Total Cell Count” value [4]?
Its value is 122 and 87 and 65.

And the “Population Apoptotic (%)” value [5]?
Its value is 85%.

What about the “Population Fragmented Nuclei (%)” value [5] of the same molecule?
The value was 17%.

And the “Population Healthy Nuclei (%)” value [5]?
Its value is 54%.

What about the “Population Hoechst High Intensity Objects (%)” value [5] of the same molecule?
Its value is 11%.

And the “Population Membrane Permeable-Phenotype (%)” value [5]?
Its value is 33%.

What about the “Population Mitochondria Different-Phenotype (%)” value [5] of the same molecule?
Its value is 92%.

What about the “Population Mitotic Cells (%)” value [5] of the same molecule?
The value was 14%.

And the “Population Normal (%)” value [5]?
The value was 88%.

And the “Population Pyknosed Nuclei (%)” value [5]?
The value was 27%.

What about the “Population Tubulin-Different-Phenotype (%)” value [5] of the same molecule?
Its value is 100%.

And the “Total Cell Count” value [5]?
Its value is 186.

What about the “Population Apoptotic (%)” value [6] of the same molecule?
Its value is 86%.

And the “Population Fragmented Nuclei (%)” value [6]?
The value was 20%.

And the “Population Healthy Nuclei (%)” value [6]?
The value was 60%.

What about the “Population Hoechst High Intensity Objects (%)” value [6] of the same molecule?
Its value is 23%.

And the “Population Membrane Permeable-Phenotype (%)” value [6]?
The value was 22%.

And the “Population Mitochondria Different-Phenotype (%)” value [6]?
The value was 83%.

And the “Population Mitotic Cells (%)” value [6]?
The value was 13%.

What about the “Population Normal (%)” value [6] of the same molecule?
The value was 76%.

What about the “Population Pyknosed Nuclei (%)” value [6] of the same molecule?
The value was 18%.

What about the “Population Tubulin-Different-Phenotype (%)” value [6] of the same molecule?
The value was 87%.

What about the “Total Cell Count” value [6] of the same molecule?
Its value is 160.

And the “Population Apoptotic (%)” value [7]?
The value was 78% and 87% and 84%.

And the “Population Fragmented Nuclei (%)” value [7]?
Its value is 20% and 22% and 15%.

And the “Population Healthy Nuclei (%)” value [7]?
The value was 27% and 32% and 52%.

What about the “Population Hoechst High Intensity Objects (%)” value [7] of the same molecule?
The value was 15% and 11%.

And the “Population Membrane Permeable-Phenotype (%)” value [7]?
The value was 40% and 25% and 36%.

And the “Population Mitochondria Different-Phenotype (%)” value [7]?
The value was 100% and 93%.

What about the “Population Mitotic Cells (%)” value [7] of the same molecule?
Its value is 21% and 12% and 15%.

What about the “Population Normal (%)” value [7] of the same molecule?
Its value is 84% and 88%.

And the “Population Pyknosed Nuclei (%)” value [7]?
The value was 51% and 45% and 32%.

What about the “Population Tubulin-Different-Phenotype (%)” value [7] of the same molecule?
Its value is 100% and 95% and 96%.

And the “Total Cell Count” value [7]?
Its value is 235 and 238 and 280.

What about the “Population Apoptotic (%)” value [8] of the same molecule?
The value was 66% and 83% and 86%.

And the “Population Fragmented Nuclei (%)” value [8]?
Its value is 9% and 14%.

What about the “Population Healthy Nuclei (%)” value [8] of the same molecule?
The value was 49% and 64% and 61%.

What about the “Population Hoechst High Intensity Objects (%)” value [8] of the same molecule?
Its value is 12% and 13% and 18%.

And the “Population Membrane Permeable-Phenotype (%)” value [8]?
The value was 56% and 31% and 62%.

What about the “Population Mitochondria Different-Phenotype (%)” value [8] of the same molecule?
Its value is 82%.

And the “Population Mitotic Cells (%)” value [8]?
Its value is 33% and 16% and 13%.

What about the “Population Normal (%)” value [8] of the same molecule?
The value was 87% and 86% and 81%.

And the “Population Pyknosed Nuclei (%)” value [8]?
The value was 40% and 21% and 28%.

What about the “Population Tubulin-Different-Phenotype (%)” value [8] of the same molecule?
The value was 93%.

And the “Total Cell Count” value [8]?
The value was 78 and 113 and 118.

What about the “Population Apoptotic (%)” value [9] of the same molecule?
Its value is 86% and 85%.

And the “Population Fragmented Nuclei (%)” value [9]?
Its value is 29% and 24%.

And the “Population Healthy Nuclei (%)” value [9]?
Its value is 9% and 15%.

And the “Population Hoechst High Intensity Objects (%)” value [9]?
Its value is 15% and 20%.

What about the “Population Membrane Permeable-Phenotype (%)” value [9] of the same molecule?
Its value is 26% and 55%.

What about the “Population Mitochondria Different-Phenotype (%)” value [9] of the same molecule?
Its value is 100%.

And the “Population Mitotic Cells (%)” value [9]?
Its value is 13% and 14%.

And the “Population Normal (%)” value [9]?
Its value is 84% and 79%.

What about the “Population Pyknosed Nuclei (%)” value [9] of the same molecule?
The value was 61% and 59%.

What about the “Population Tubulin-Different-Phenotype (%)” value [9] of the same molecule?
The value was 89%.

And the “Total Cell Count” value [9]?
Its value is 315 and 232.

What about the “Population Apoptotic (%)” value [10] of the same molecule?
The value was 76% and 84%.

What about the “Population Fragmented Nuclei (%)” value [10] of the same molecule?
Its value is 11% and 10%.

And the “Population Healthy Nuclei (%)” value [10]?
The value was 38% and 52%.

What about the “Population Hoechst High Intensity Objects (%)” value [10] of the same molecule?
Its value is 30% and 27%.

And the “Population Membrane Permeable-Phenotype (%)” value [10]?
The value was 87% and 71%.

And the “Population Mitochondria Different-Phenotype (%)” value [10]?
Its value is 97%.

What about the “Population Mitotic Cells (%)” value [10] of the same molecule?
Its value is 23% and 15%.

And the “Population Normal (%)” value [10]?
Its value is 70% and 72%.

And the “Population Pyknosed Nuclei (%)” value [10]?
The value was 50% and 37%.

What about the “Population Tubulin-Different-Phenotype (%)” value [10] of the same molecule?
The value was 100% and 95%.

What about the “Total Cell Count” value [10] of the same molecule?
The value was 118 and 104.
